For data set [1], the system named is Mycobacterium tuberculosis. In words: Antitubercular activity against Mycobacterium tuberculosis CNCTC My 331/88 (H37Rv) assessed as inhibition of bacterial growth measured after 14 days of incubation by Sulas semisynthetic medium based assay. The class given is functional. The note with it: 336 h, time 14 day. In a few lines:
(§1)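 Micromethod MIC in Sula's semisynthetic medium. MIC is the lowest concentration inhibiting >99% of the mycobacterial population. Isoniazid was the standard drug.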

Data set [2] has as its system Mycobacterium tuberculosis. In words: Antitubercular activity against Mycobacterium tuberculosis CNCTC My 331/88 (H37Rv) assessed as inhibition of bacterial growth measured after 21 days of incubation by Sulas semisynthetic medium based assay. The format is functional. The note with it: 504 h, time 21 day. The method in brief:
as §1

For data set [3], the system named is Mycobacterium avium. In words: Antitubercular activity against Mycobacterium avium CNCTC My 330/88 assessed as inhibition of bacterial growth measured after 14 days of incubation by Sulas semisynthetic medium based assay. The class given is functional. The note with it: CNCTC My 330/88, 336 h, time 14 day. The method in brief:
(§2)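 M. avium was tested by the micromethod in Sula's semisynthetic medium. Compounds in DMSO at 1000 to 0.5 μmol/L. Incubation at 37 °C, read at 14 and 21 days. MIC is the lowest concentration giving >99% growth inhibition.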

For data set [4], the system named is Mycobacterium avium. In words: Antitubercular activity against Mycobacterium avium CNCTC My 330/88 assessed as inhibition of bacterial growth measured after 21 days of incubation by Sulas semisynthetic medium based assay. The class given is functional. The note with it: CNCTC My 330/88, 504 h, time 21 day. The method in brief: as §2
The next data set deals with Mycobacterium kansasii. Put plainly: Antitubercular activity against Mycobacterium kansasii CNCTC My 235/80 assessed as inhibition of bacterial growth measured after 14 days of incubation by Sulas semisynthetic medium based assay. The class given is functional. The note with it: CNCTC My 235/80, 336 h, time 14 day. The method in brief: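 Micromethod in Sula's semisynthetic medium. MIC is the lowest concentration inhibiting >99% of the mycobacterial population. Isoniazid was the standard.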

The subject of data set [5] is Mycobacterium tuberculosis. Put plainly: Antimycobacterial activity against XDR clinical isolate Mycobacterium tuberculosis PRAHA 1 assessed as inhibition of mycobacterial growth measured after 14 to 21 days of incubation by Sulas semisynthetic medium based assay. The class given is functional. The note with it: time 14-21 day. In a few lines: (§3)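 Clinical MDR/XDR M. tuberculosis isolates were tested by the Sula's semisynthetic medium micromethod. Compounds in DMSO at 1000 to 0.5 μmol/L, in twofold-type steps. Incubation at 37 °C, read at 14 and 21 days. MIC99 is the lowest concentration inhibiting >99% of growth. Drug resistance or susceptibility of each isolate is to amikacin, clofazimine, gentamicin, ofloxacin, streptomycin and the others listed.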

Data set [6] deals with Mycobacterium tuberculosis. Put plainly: Antimycobacterial activity against MDR clinical isolate Mycobacterium tuberculosis PRAHA 4 assessed as inhibition of mycobacterial growth measured after 14 to 21 days of incubation by Sulas semisynthetic medium based assay. The note with it: time 14-21 day. The class given is functional. The method in brief: as §3
In data set [7] the test system is Mycobacterium tuberculosis. Put plainly: Antimycobacterial activity against MDR clinical isolate Mycobacterium tuberculosis PRAHA 131 assessed as inhibition of mycobacterial growth measured after 14 to 21 days of incubation by Sulas semisynthetic medium based assay. The note with it: time 14-21 day. The format is functional. The method in brief:
as §3

For data set [8], the system named is Mycobacterium tuberculosis. Put plainly: Antimycobacterial activity against MDR clinical isolate Mycobacterium tuberculosis 9449/2007 assessed as inhibition of mycobacterial growth measured after 14 to 21 days of incubation by Sulas semisynthetic medium based assay. The class given is functional. The conditions noted are these: time 14-21 day. In a few lines:
as §3

In data set [9] the test system is Mycobacterium tuberculosis. In words: Antimycobacterial activity against MDR clinical isolate Mycobacterium tuberculosis 234/2005 assessed as inhibition of mycobacterial growth measured after 14 to 21 days of incubation by Sulas semisynthetic medium based assay. The class given is functional. The conditions noted are these: time 14-21 day. The method in brief:
as §3

The test system of data set [10] is Mycobacterium tuberculosis. In words: Antimycobacterial activity against MDR clinical isolate Mycobacterium tuberculosis 7357/1998 assessed as inhibition of mycobacterial growth measured after 14 to 21 days of incubation by Sulas semisynthetic medium based assay. The format is functional. The note with it: time 14-21 day. In a few lines: as §3
The subject of data set [11] is Mycobacterium tuberculosis. Put plainly: Antimycobacterial activity against MDR clinical isolate Mycobacterium tuberculosis 8666/2010 assessed as inhibition of mycobacterial growth measured after 14 to 21 days of incubation by Sulas semisynthetic medium based assay. The format is functional. The note with it: time 14-21 day. In a few lines:
as §3

Data set [12] concerns Mycobacterium tuberculosis. In words: Antimycobacterial activity against XDR clinical isolate Mycobacterium tuberculosis 8666/2010 assessed as inhibition of mycobacterial growth measured after 14 to 21 days of incubation by Sulas semisynthetic medium based assay. The note with it: time 14-21 day. The class given is functional. The method in brief:
as §3

Another data set deals with HepG2. Put plainly: Cytotoxicity against human HepG2 cells incubated for 24 hrs by MTT assay. The class given is functional, cell-based. The conditions noted are these: HepG2, 24 h. The method in brief:
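HepG2 cells in DMEM with 10% FBS, seeded at 15 × 10³ cells/well and attached overnight. Exposed for 24 h to serial dilutions prepared from DMSO stocks, final DMSO ≤1%. Then given fresh medium with 0.5 mg/mL MTT for 1 h at 37 °C. Formazan dissolved in DMSO and read at 570 nm. IC50 from 4-parameter nonlinear regression; three independent experiments in triplicate, mean ± SD.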

A further data set has as its system H9c2. In words: Cytotoxicity against rat H9c2 cells assessed as cell viability at 50 uM incubated for 72 hrs by MTT spectrophotometric analysis relative to control. The format is functional. The note with it: read-out: Activity. The method in brief: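 HepG2 or rat H9c2 cells in DMEM with FBS, seeded at 10,000 cells/well. Treated 24 h later for 72 h, with 0.1% DMSO vehicle and 1% Triton X-100 as controls. MTT added (3 mg/mL solution) for 2 h at 37 °C, then cells lysed in isopropanol/0.1 M HCl/5% Triton X-100. Read at 570 nm minus 690 nm. Viability expressed as % of vehicle; IC50 derived where reached. At least four independent experiments.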

The nature of data set [13]: Aqueous solubility of compound incubated for 20 mins by UV-Visible spectrophotometric analysis. The class given is physicochemical. The note with it: buffer. In a few lines:
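Solubility in ultrapure water containing 5% DMSO. Absorbance taken at each compound's λmax and compared with a six-point calibration made by serial dilution of a 50 μM standard, fitted by linear regression. Over-saturated solutions were sonicated at 37 °C for 10 min and centrifuged at 8000 RPM for 10 min. Supernatant absorbance was read, after dilution with 5% DMSO/water if above the calibration range.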

Data set [14] is described as follows: Intrinsic clearance in human liver microsomes at 3 uM incubated for 5 to 45 min in presence of NADPH by LC-MS analysis. The class given is ADME, Microsome. The note with it: time 5-45 min, read-out: CLH.
The subject of data set [15] is Staphylococcus aureus. Put plainly: Antibacterial activity against Staphylococcus aureus C1947 assessed as inhibition of bacterial growth incubated for 24 to 48 hrs by microdilution broth method. The class given is functional, organism-based. The conditions noted are these: time 24-48 hrs. In a few lines: (§4)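 Clinical isolates kept at –70 °C and subcultured twice on Mueller-Hinton agar, using the second subculture. Broth microdilution in Mueller-Hinton broth at pH 7.4 with two-fold serial compound dilutions and DMSO ≤1% final. Inoculum was 10 μL of a 1.5 × 10⁸ CFU/mL suspension. Incubated at 36 °C ± 1 °C and read at 24 h and 48 h. MIC taken as 95% growth inhibition.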

In data set [16] the test system is Staphylococcus aureus. Put plainly: Antibacterial activity against methicilin-resistant Staphylococcus aureus C1923 assessed as inhibition of bacterial growth incubated for 24 to 48 hrs by microdilution broth method. The note with it: time 24-48 hrs. The class given is functional, organism-based. In a few lines:
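Clinical isolates, stored at −70 °C, were passaged twice on Mueller-Hinton agar. Broth microdilution in Mueller-Hinton broth, pH 7.4, with twofold serial dilutions. DMSO was at most 1% final. Inoculum 1.5 × 10⁸ CFU/mL suspension. MIC is 95% growth inhibition, read after 24 and 48 h at 36 °C.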

The test system of data set [17] is Staphylococcus epidermidis. Put plainly: Antibacterial activity against Staphylococcus epidermidis C1936 assessed as inhibition of bacterial growth incubated for 24 to 48 hrs by microdilution broth method. The format is functional, organism-based. The note with it: time 24-48 hrs. In a few lines:
as §4

A further data set relates to Klebsiella pneumoniae. In words: Antibacterial activity against ESBL negative Klebsiella pneumoniae C1950 assessed as inhibition of bacterial growth incubated for 24 to 48 hrs by microdilution broth method. The note with it: time 24-48 hrs. The format is functional, organism-based. The method in brief:
as §4

This is an account of results in ChEMBL document CHEMBL5620421, “2,6-Disubstituted 7-(naphthalen-2-ylmethyl)-7H-purines as a new class of potent antitubercular agents inhibiting DprE1” (Eur J Med Chem, 2023).

Values after ≈ are worked out from the molar mass of the structure shown. Active and inactive are the calls of the source. The rule behind the calls is not given here. Bounds are passed on as bounds.

Regarding `O=c1[nH]c(N2CCSCC2)nc2ncn(Cc3ccc4ccccc4c3)c12`, the MIC99 in data set [1] is 2 µM (≈ 0.755 µg/mL); in data set [2], 4 µM (≈ 1.51 µg/mL); in the data set with Mycobacterium avium [3], more than 500 µM; with Mycobacterium avium [4], more than 500 µM; with Mycobacterium kansasii it was 64 µM (≈ 24.2 µg/mL); in data set [5], 16 µM (≈ 6.04 µg/mL). Besides, the MIC99 in data set [6] was found to be 8 µM (≈ 3.02 µg/mL); in data set [7] it was 8 µM (≈ 3.02 µg/mL); in data set [8] it was 8 µM (≈ 3.02 µg/mL); in data set [9], 16 µM (≈ 6.04 µg/mL); in data set [10], 16 µM (≈ 6.04 µg/mL); in [11] it was 8 µM (≈ 3.02 µg/mL). Also, the MIC99 in data set [12] worked out at 8 µM (≈ 3.02 µg/mL). This compound returned an IC50 in the data set with HepG2 of more than 32 µM. For the same compound, the viability at 50 µM in the data set on H9c2 was 97.1%. This compound also returned a solubility at 20 min in data set [13] of 9.3 µM (≈ 3.51 µg/mL). Also, the microsomal CLint at 3 µM in [14] was 127 µL/min/mg. In addition, the outcome (with Staphylococcus aureus [15]; in the data set on Staphylococcus aureus [16]; in data set [17]; with Klebsiella pneumoniae) was inactive.

As for `O=c1[nH]c(N2CCCCC2)nc2ncn(Cc3ccc4ccccc4c3)c12`, the MIC99 is 2 µM (≈ 0.719 µg/mL) in [1]; 4 µM (≈ 1.44 µg/mL) in data set [2]; more than 500 µM with Mycobacterium avium [3]; more than 500 µM in the data set with Mycobacterium avium [4]; more than 500 µM with Mycobacterium kansasii; 16 µM (≈ 5.75 µg/mL) in data set [5]. The MIC99 is 8 µM (≈ 2.88 µg/mL) in data set [6]; 8 µM (≈ 2.88 µg/mL) in [7]; 8 µM (≈ 2.88 µg/mL) in [8]; 16 µM (≈ 5.75 µg/mL) in data set [9]; 16 µM (≈ 5.75 µg/mL) in data set [10]; 8 µM (≈ 2.88 µg/mL) in [11]. For the same compound, the MIC99 in [12] was found to be 8 µM (≈ 2.88 µg/mL). Further, inhibition with HepG2 was half-maximal at 87.2 µM (IC50). Also, the viability at 50 µM in the data set on H9c2 turned out to be 79.4%. For the same compound, the solubility at 20 min in [13] amounted to 8.4 µM (≈ 3.02 µg/mL). In addition, the microsomal CLint at 3 µM in [14] was 77.9 µL/min/mg. In addition, the outcome (in the data set with Staphylococcus aureus [15]; with Staphylococcus aureus [16]; in data set [17]; in the data set on Klebsiella pneumoniae) was inactive.
